procasp3 activ: activators of human procaspase-3. AID 463141. 0.11% of 330,000 active. P42574. recombinant procaspase-3 D3A, Ac-DEVD-pNA absorbance 405 nm. activation, % at 8.5 µM;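 active = activation above the mean of all tested compounds plus 3 SD, cut at about 21% in these data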
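assay system = Procaspase-3 D3A mutant | signal = absorbance at 405 nm, 0 and 120 min | times = 1 h preincubation plus 2 h reaction at 25 °C | repeats = single replicate | read-out = % activation between DMSO and enzyme-spiked controls | medium = Zinc-free HEPES saline buffer with Triton X-100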
GRIN3A LBD mod: modulates the human NR3A ligand-binding domain | NR3A LBD differential scanning fluorimetry, Tm shift; 0% = protein alone, 100% = glycine-bound protein | Tm shift relative to glycine control, % at 25 µM | 2.5% of 340,000 active | AID 1259313;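 active = melting temperature shift of at least 10% of the positive control shift, at one fixed dose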
procasp7 counter: counter-screen: procaspase-7 (human) activation; P55210; recombinant procaspase-7, Ac-DEVD-pNA absorbance 405 nm; D23A/D198A/D206A triple mutant, cannot self-cleave; scale: DMSO 0, 5 µM enzyme 100; activation, % at 8.5 µM; 0.093% of 330,000 active; AID 463210;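 active = percent activation above the screen-wide mean plus 3 SD, cut at about 25% in these data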
Target sequence (P55210 whole entry D23A/D198A/D206A): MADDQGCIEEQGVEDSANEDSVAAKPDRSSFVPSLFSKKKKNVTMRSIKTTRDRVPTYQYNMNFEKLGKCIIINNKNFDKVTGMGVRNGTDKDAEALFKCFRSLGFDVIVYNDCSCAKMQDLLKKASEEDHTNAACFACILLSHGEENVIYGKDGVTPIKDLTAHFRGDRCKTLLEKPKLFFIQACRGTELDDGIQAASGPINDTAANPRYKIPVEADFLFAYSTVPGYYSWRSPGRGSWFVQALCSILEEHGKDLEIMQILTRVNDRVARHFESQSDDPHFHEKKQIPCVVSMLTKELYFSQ
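Assay system: Uncleavable procaspase-7 mutant enzyme | Input: 2 µM procaspase-7 mutant as dispensed | Timing: 1 h compound preincubation, 2 h substrate cleavage, 25 °C | Repeats: One well per compound | Control set: DMSO wells as 0%, DMSO with 5 µM added PC-7 as 100% | Technique: Epi-absorbance of released pNA at 405 nm, two timepoints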
MPTP block: blocks calcium-induced mitochondrial swelling | isolated mouse mitochondria, Ca2+ swelling absorbance, 30 min | 1.4% of 360,000 active | inhibition, % at 10 µM;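 active = inhibition of 50% or more, scaled per plate between neutral and stimulator controls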
aDG glyco up: alpha-DG glycosylation activation | Pro5-aDG cells, alpha-DG glycosylation AlphaScreen (IIH6); 0% Pro5, 100% B10-LARGE cell signal | activation, % at 10 µM | 0.22% of 360,000 active | AID 624168;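 active = activation of at least 8% versus controls, or a plate z-score of at least 8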;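 note: Pro5 are CHO cells carrying HIG-tagged alpha-DG that lacks glycosylation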
Each line names hits and unclear results; the compound was inactive in the other large screens. Shown are actives, neighbours in structure and some others; about 3.7% of the full set was active somewhere.

O=C(NC1CCSc2ccccc21)c1cccc(OC(F)F)c1 (stereo unspecified)	none
CC(=O)Nc1ccc(CN2CCN(c3cccc(C(F)(F)F)c3)CC2)cc1	GRIN3A LBD mod 20
COCc1nnc(NC(=O)c2ccc(NC(C)=O)cc2)s1	GRIN3A LBD mod 23.7
CC(C)=CCc1c2c(c3occ(-c4ccc(O)cc4)c(=O)c3c1O)C=CC(C)(C)O2	GRIN3A LBD mod 25
CC(=O)Nc1cccc(Nc2cc(C)nn2C)c1	none (no result: procasp3 activ, GRIN3A LBD mod, procasp7 counter)
O=C(Nc1ccc2ccccc2c1)c1ccc2[nH]c(=O)c(=O)[nH]c2c1	none
O=C(CSc1nnc(-c2ccc3c(c2)OCO3)n1-c1ccccc1)c1ccccc1	GRIN3A LBD mod 16
COc1ccc2nc3sc(C(=O)NCCN4CCc5ccccc5C4)cc3cc2c1	GRIN3A LBD mod 19
Cc1cc(O)c(NC(=O)c2cccc([N+](=O)[O-])c2)cc1C	GRIN3A LBD mod 17
CCNC(=S)N=Nc1c(O)[nH]c2ccc([N+](=O)[O-])cc12	none
CCOc1cc(S(=O)(=O)Nc2ccc(CC)cc2)ccc1Cl	GRIN3A LBD mod 13
COC(=O)[C@]12CCCCC=C1N(CCc1ccc(OC)c(OC)c1)C(=O)[C@H](CC(=O)NCc1ccc(C)o1)C2	none (no result: procasp3 activ, GRIN3A LBD mod, procasp7 counter)
Cc1cc(Oc2ccccc2)nc(SCC(=O)Nc2ccccc2)n1	none
O=C(Nc1ccc(Br)cc1)c1cccn1-c1ncc(C(F)(F)F)cc1Cl	GRIN3A LBD mod 13
O=C(O)C(Cc1ccccc1)N1C(=O)c2c(Cl)c(Cl)c(Cl)c(Cl)c2C1=O (stereo unspecified)	GRIN3A LBD mod 11
O=C1NC[C@H](CCCCN2C[C@H](Cc3ccccc3)N(CC3CCCCC3)C(=O)C2=O)N(CCc2ccccc2)C1=O	none (no result: procasp3 activ, GRIN3A LBD mod, procasp7 counter)
O=C(N/N=C/c1ccc2c(c1)OCO2)c1ccc2c(c1)OCCO2	none
O=C(/C=C/c1ccc(O)cc1)c1ccc(O)cc1O	GRIN3A LBD mod 28
CC(C)c1ccc(NC(=O)COC(=O)[C@H](CCC(N)=O)NC(=O)c2ccc(F)cc2)cc1	none
C#CCOCCOCCOCCNc1nc(N2CCN(C(=O)CCCCCCCCCCNC(=O)[C@@H](CCSC)n3cc(CCO)nn3)CC2)nc(N2CCN(C(=O)CCCCCCCCCCNC(=O)[C@H](CCSC)n3cc(CCO)nn3)CC2)n1	none
COc1ccccc1CNC(=O)COC(=O)/C=C/c1ccc(OC(F)F)c(OC)c1	none
COc1ccccc1C(=O)Nc1nc(-c2cccs2)c(NC(C)=O)s1	none
CCOc1ccc(/C=N/NC(=O)c2cc(-c3cccn3C)n[nH]2)cc1	GRIN3A LBD mod 22
Fc1ccccc1N=C1NN=C(c2ccccc2)CS1	GRIN3A LBD mod 13
C#Cc1ccc([C@@H]2C=C(C(=O)N3CCOCC3)O[C@H](OCc3ccc(CO)cc3)C2)cc1	none
O=C(NC(c1ccc(Cl)cc1)c1cnccn1)C1CCN(CCCOc2ccccc2)CC1 (stereo unspecified)	none (no result: procasp3 activ, GRIN3A LBD mod, procasp7 counter)
O=C(CC[C@H]1O[C@@H](n2ccc(=O)[nH]c2=O)[C@H](O)[C@@H]1O)N[C@@H](Cc1ccccc1)C(=O)NCC1CCCO1 (stereo partly specified)	none (no result: procasp3 activ, GRIN3A LBD mod, procasp7 counter)
COc1cccc(CNC(=O)c2ccccc2NC(=O)C2=C(C)OCCS2)c1OC	GRIN3A LBD mod 112
CSc1nsc(SCC(=O)N2CCN(c3ccccc3)CC2)n1	GRIN3A LBD mod 11
C[C@@H]1CN([C@@H](C)CO)S(=O)(=O)c2ccc(-c3ccc(C#N)cc3)cc2O[C@@H]1CN(C)Cc1ccccn1	none (no result: procasp3 activ, GRIN3A LBD mod, procasp7 counter)
CN(C)CCN(C)C1CN(Cc2ccccc2)S(=O)(=O)C1 (stereo unspecified)	none (no result: procasp3 activ, GRIN3A LBD mod, procasp7 counter)
CC(C)[C@H](NC(=O)c1ccccc1F)C(=O)OCC(=O)NC1CC1	none
c1ccc2c(N3CCCCC3)ncnc2c1	none
Cc1ccc(CC(=O)N2CCN(C(=O)c3ccco3)CC2)cc1	none
Cc1ccc(S(=O)(=O)C2(C(=O)NC3CCCCC3)CC2)cc1	GRIN3A LBD mod 25.7
Cc1ccc(C)c(-c2cc(C(=O)Nc3cccnc3)c3ccccc3n2)c1	GRIN3A LBD mod 11
COc1ccc(NC(=O)CCNS(=O)(=O)c2cccc3nonc23)cc1Cl	GRIN3A LBD mod 18.0
COc1ccccc1NC(=O)c1ccc(NS(=O)(=O)c2c(C)noc2C)cc1	none
CCN(CC)S(=O)(=O)c1ccc(C(=O)NCCOC(=O)c2ccc(F)cc2F)cc1	GRIN3A LBD mod 19
CC1(C)Cc2c(c(N3CCOCC3)nc3sc(C(=O)Nc4ccc(Cl)cc4)c(N)c23)CO1	none
C/C(=N/Nc1nc(C)cc(-c2ccccc2)n1)c1ccco1	none
Cc1oc(CC(C)C)cc1C(=O)Nc1cccc2ccccc12	GRIN3A LBD mod 25.4
Cc1cccnc1C(c1ccc(F)cc1)N(C)C(=O)C1CCN(CCOc2ccc(Cl)cc2Cl)CC1 (stereo unspecified)	none (no result: procasp3 activ, GRIN3A LBD mod, procasp7 counter)

Bioassay records as filed in PubChem BioAssay.
